Data reported in ChEMBL document CHEMBL1157325, “7alpha,20-epoxy-ent-kauranoids from Isodon parvifolius” (J Nat Prod, 2006).

Key:
Format in all cases: functional, cell-based
A549 = assay: Cytotoxicity against human A549 cells after 72 hrs by SRB assay; details: A549, 72 h
Summary of the method: (§1)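 Adherent tumour cells seeded 24 h before treatment, then exposed continuously to a range of compound concentrations for 72 h. Cells were then fixed and stained with sulforhodamine B to read growth, and IC50 values were derived from the concentration series.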

K562 = assay: Cytotoxicity against human K562 cells after 72 hrs by SRB assay; details: K562, 72 h
HT-29 = assay: Cytotoxicity against human HT29 cells after 72 hrs by SRB assay; details: HT-29, 72 h; summary of the method: as §1

Row | SMILES | IC50 (A549) | IC50 (K562) | IC50 (HT-29)
1 | C=C1C(=O)[C@]23C[C@H]1C[C@H](O)[C@H]2[C@@]12CO[C@@]3(O)[C@@H](O)[C@@H]1C(C)(C)CC[C@@H]2OC(C)=O [PARVIFOLINE I] | > 100 µM | > 100 µM | > 100 µM
2 | C=C1C(=O)[C@]23C[C@H]1CC[C@H]2[C@@]12CO[C@@]3(O)[C@@H](O)[C@@H]1[C@@](C)(CO)CC[C@@H]2O [PARVIFOLINE C] |  | 13.8 µM | 
3 | COC[C@H]1C(=O)[C@]23C[C@H]1C[C@H](OC(C)=O)[C@H]2[C@@]12CO[C@@]3(O)[C@@H](O)[C@@H]1C(C)(C)CC[C@@H]2O [PARVIFOLINE J] | > 100 µM | > 100 µM | > 100 µM
4 | C=C1C(=O)[C@]23C[C@H]1[C@@H](O)C=C2[C@@]12CO[C@@]3(O)[C@@H](O)[C@@H]1C(C)(C)CC[C@@H]2O [PARVIFOLINE F] | > 100 µM | > 100 µM | > 100 µM
5 | C=C1[C@@H]2C[C@@H](OC(C)=O)[C@H]3[C@@]45CO[C@@](O)(C(=O)[C@@H]4C(C)(C)CC[C@@H]5OC(C)=O)[C@]3(C2)[C@@H]1OC(C)=O [PARVIFOLINE G] | > 100 µM | > 100 µM | > 100 µM
6 | C=C1C(=O)[C@]23[C@H](O)[C@H]1CC[C@H]2[C@@]12CO[C@@]3(O)[C@@H](O)[C@@H]1[C@@](C)(CO)CC[C@@H]2O [PARVIFOLINE D] | > 100 µM | > 100 µM | > 100 µM
7 | C=C1C(=O)[C@]23C[C@H]1C[C@H](OC(C)=O)[C@H]2[C@@]12CO[C@@]3(O)[C@@H](O)[C@@H]1C(C)(C)CC[C@@H]2O [PARVIFOLINE H] | > 100 µM | > 100 µM | > 100 µM
